ChEMBL document CHEMBL1157543, “Synthesis and biological evaluation of polysulfated oligosaccharide glycosides as inhibitors of angiogenesis and tumor growth” (J Med Chem, 2010)
Active and inactive are the calls of the source. The calls are words filed in the database; no cut-off is given here.

Tests used:
[1] = Half life in Sprague-Dawley rat at 10 mg/kg, sc; assay type: ADME, organism-based; set-up: dose 10 mg/kg, route subcutaneous; settings: in vivo
How it was run: (§1)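 Male Sprague-Dawley rats (n = 2 per route), cannulated the day before. Compound given at 2.8 mg/mL in PBS: iv infusion over 5 min or sc between the scapulae, nominal 10 mg/kg. Arterial blood sampled up to 8 h into tubes with protease inhibitor, KF and EDTA; urine collected to 24 h. Plasma analyzed by LC-MS; noncompartmental analysis.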

Plasma [2] = test: Anticoagulant activity in human plasma by heptest; assay type: functional
How it was run: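 Heptest clot assay. Plasma (centrifuged 1800g, 10 min, used within 30 min) incubated with compound 2 min at 37 °C. Factor Xa added, 2 min at 37 °C, then clotting started with Recalmix; read on a ball coagulometer. Normal range 13–20 s; means of two determinations.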

[3] = target: Fibroblast growth factor 1 (Homo sapiens, UniProt P05230); test: Binding affinity to FGF1 by surface plasmon-based solution affinity assay
How it was run: (§2)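 Surface plasmon resonance solution affinity assay on heparin-coated CM4 chips. Buffer: HBS-EP (10 mM HEPES pH 7.4, 150 mM NaCl, 3.0 mM EDTA, 0.005% polysorbate 20). Kd is the mean of at least duplicate measurements ± SD.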

[4] = Plasma clearance in Sprague-Dawley rat at 10 mg/kg, iv and 10 mg/kg, sc; assay type: ADME, organism-based; how it was run: as §1
Plasma [5] = test: Anticoagulant activity in human plasma assessed as activated partial thromboplastin time; assay type: functional
How it was run: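 Pooled normal human plasma spiked with compound in PBS at 0.1 mg/mL (methods give a 0–100 μg/mL range); APTT elevation measured. Normal range 26–36 s. Values are means of two determinations.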

[6] = target: Fibroblast growth factor 2 (Homo sapiens, UniProt P09038); test: Binding affinity to FGF2 by surface plasmon-based solution affinity assay
How it was run: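 Surface plasmon resonance solution affinity assay on heparin-coated CM4 chips. FGF-2 binding run in HBS-EP containing 300 mM NaCl. Kd is the mean of at least duplicate measurements ± SD.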

Heparanase = target: T1, Heparanase (Homo sapiens, UniProt Q9Y251); test: Inhibition of human recombinant heparanase
T1 sequence (Q9Y251 whole entry): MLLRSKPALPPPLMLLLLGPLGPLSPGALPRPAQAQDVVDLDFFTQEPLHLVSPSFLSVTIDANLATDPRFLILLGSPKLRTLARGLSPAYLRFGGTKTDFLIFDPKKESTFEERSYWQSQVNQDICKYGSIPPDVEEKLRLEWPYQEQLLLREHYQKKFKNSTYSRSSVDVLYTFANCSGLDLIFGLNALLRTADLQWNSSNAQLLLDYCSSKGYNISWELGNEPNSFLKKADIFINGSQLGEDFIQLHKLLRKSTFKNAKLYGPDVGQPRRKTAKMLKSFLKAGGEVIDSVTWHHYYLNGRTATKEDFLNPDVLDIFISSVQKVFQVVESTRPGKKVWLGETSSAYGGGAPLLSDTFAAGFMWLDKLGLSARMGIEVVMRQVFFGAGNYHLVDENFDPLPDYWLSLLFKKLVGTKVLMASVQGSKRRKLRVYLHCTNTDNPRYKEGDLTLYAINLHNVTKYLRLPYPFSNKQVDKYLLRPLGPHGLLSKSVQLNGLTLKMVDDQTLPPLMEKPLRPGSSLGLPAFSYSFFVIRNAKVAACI
How it was run: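 Recombinant human heparanase assayed by ultrafiltration with 3H-labelled heparan sulfate as substrate (Km = 1.64 μM). Ki values with standard error were derived from inhibition response curves.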

[7] = Apparent volume of distribution in Sprague-Dawley rat at 10 mg/kg, iv and 10 mg/kg, sc; assay type: ADME, organism-based; settings: in vivo, read-out: Vz; how it was run: as §1
B16 [8] = test: Antitumor activity against mouse B16 cells transplanted in C57/BL6 mouse assessed as reduction in tumor volume at 30 mg/kg for 7 days measured on day 10; assay type: functional; settings: read-out: TGI
How it was run: (§3)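 B16F1 cells grown in DMEM with 10% FCS, 5×10^5 cells in PBS implanted sc between the shoulder blades of C57 mice (n = 10). From day 3, compound given sc in PBS b.i.d. for 7 days at rotating sites. Tumors measured daily as l × w; p < 0.05 taken as significant.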

[9] = Toxicity in rat aortic endothelium assessed as microvessel sprouts at 10 and 50 uM after 6 or 7 days; assay type: tissue-based, Sprague-Dawley, Aorta; settings: ex_vivo, 168 h
How it was run: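 Aortic ring viability check: on day 6 or 7, compound or medium was withdrawn and complete medium with VEGF (typically 10 ng/mL) was added for up to 7 more days. New microvessel sprouting was taken as a sign of viable tissue.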

[10] = Bioavailability in Sprague-Dawley rat at 10 mg/kg, sc; assay type: ADME, organism-based; settings: in vivo; how it was run: as §1
[11] = target: T2, Vascular endothelial growth factor A, long form (Homo sapiens, UniProt P15692); test: Binding affinity to VEGF by surface plasmon-based solution affinity assay; how it was run: as §2
T2 sequence (P15692 whole entry): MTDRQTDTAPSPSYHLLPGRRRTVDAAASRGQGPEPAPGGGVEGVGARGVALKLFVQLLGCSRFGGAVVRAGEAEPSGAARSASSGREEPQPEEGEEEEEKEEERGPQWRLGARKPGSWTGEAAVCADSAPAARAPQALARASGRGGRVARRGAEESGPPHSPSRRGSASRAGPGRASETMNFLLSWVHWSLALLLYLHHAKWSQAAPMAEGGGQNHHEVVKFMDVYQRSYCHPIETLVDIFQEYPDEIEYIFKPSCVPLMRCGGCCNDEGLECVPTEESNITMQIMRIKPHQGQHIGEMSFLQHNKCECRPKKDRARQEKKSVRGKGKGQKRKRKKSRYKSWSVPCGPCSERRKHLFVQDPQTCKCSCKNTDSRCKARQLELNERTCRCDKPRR

HUVEC = test: Cytotoxicity against HUVEC; assay type: cell-based; settings: human
[12] = Half life in Sprague-Dawley rat at 10 mg/kg, iv; assay type: ADME, organism-based; set-up: dose 10 mg/kg, route intravenous; settings: in vivo; how it was run: as §1
B16 [13] = test: Antitumor activity against mouse B16 cells transplanted in C57/BL6 mouse assessed as reduction in tumor volume at 15 mg/kg for 7 days measured on day 10; assay type: functional; settings: read-out: TGI; how it was run: as §3
Aorta = test: Inhibition of angiogenesis in Sprague-Dawley rat aortic endothelium at 50 uM; assay type: functional, tissue-based
How it was run: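 Sprague-Dawley rats (2–4 months old): bisected 1 mm thoracic aortic rings embedded in Matrigel in EBM-2 with 2% FCS, no heparin. Compound added in triplicate, medium replenished every 48 h. Microvessel sprouting scored semiquantitatively by two assessors up to day 8. One-way ANOVA with Dunnett's test.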

Fibroblast growth factor 2, sequence (P09038 143-288 limits assumed): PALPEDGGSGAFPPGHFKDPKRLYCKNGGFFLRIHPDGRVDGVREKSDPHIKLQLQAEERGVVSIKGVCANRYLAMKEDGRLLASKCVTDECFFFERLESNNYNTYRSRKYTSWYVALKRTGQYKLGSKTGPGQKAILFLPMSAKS
Fibroblast growth factor 1, sequence (P05230 whole entry): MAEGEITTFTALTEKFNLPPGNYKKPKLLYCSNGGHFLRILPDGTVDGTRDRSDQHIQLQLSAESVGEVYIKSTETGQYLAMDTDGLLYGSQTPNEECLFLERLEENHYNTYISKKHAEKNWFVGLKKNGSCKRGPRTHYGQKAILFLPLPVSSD

SMILES | half-life [1] | Activity (Plasma [2]) | Kd [3] | clearance [4] | Time (Plasma [5]) | Kd [6] | Ki (Heparanase) | Vd [7] | inhibition in vivo at 30 mg/kg (B16 [8]) | Activity [9] | bioavailability [10] | Kd [11] | LC50 (HUVEC) | half-life [12] | inhibition in vivo at 15 mg/kg (B16 [13]) | Activity (Aorta)
CCCCCCCCO[C@H]1O[C@H](COS(=O)(=O)[O-])[C@@H](OS(=O)(=O)[O-])[C@H](OS(=O)(=O)[O-])[C@@H]1O[C@H]1O[C@H](COS(=O)(=O)[O-])[C@@H](OS(=O)(=O)[O-])[C@H](O[C@H]2O[C@H](COS(=O)(=O)[O-])[C@@H](OS(=O)(=O)[O-])[C@H](O[C@H]3O[C@H](COS(=O)(=O)[O-])[C@@H](OS(=O)(=O)[O-])[C@H](OS(=O)(=O)[O-])[C@@H]3OS(=O)(=O)[O-])[C@@H]2OS(=O)(=O)[O-])[C@@H]1OS(=O)(=O)[O-].[Na+].[Na+].[Na+].[Na+].[Na+].[Na+].[Na+].[Na+].[Na+].[Na+].[Na+].[Na+].[Na+] | 1.7 h | 79.5 s | 0.118 nM | 0.2 mL/min/kg | 96.7 s | 160 nM | 330 nM | 0.026 L/kg | 86% | Toxic | 67% | 18 nM | > 100000 nM | 1.7 h | 64% | 
CCCCCCCCO[C@H]1O[C@H](COS(=O)(=O)[O-])[C@@H](OS(=O)(=O)[O-])[C@H](OS(=O)(=O)[O-])[C@@H]1O[C@H]1O[C@H](COS(=O)(=O)[O-])[C@@H](OS(=O)(=O)[O-])[C@H](O[C@H]2O[C@H](COS(=O)(=O)[O-])[C@@H](OS(=O)(=O)[O-])[C@H](O[C@H]3O[C@H](COS(=O)(=O)[O-])[C@@H](OS(=O)(=O)[O-])[C@H](O[C@H]4O[C@H](COS(=O)(=O)[O-])[C@@H](OS(=O)(=O)[O-])[C@H](OS(=O)(=O)[O-])[C@@H]4OS(=O)(=O)[O-])[C@@H]3OS(=O)(=O)[O-])[C@@H]2OS(=O)(=O)[O-])[C@@H]1OS(=O)(=O)[O-].[Na+].[Na+].[Na+].[Na+].[Na+].[Na+].[Na+].[Na+].[Na+].[Na+].[Na+].[Na+].[Na+].[Na+].[Na+].[Na+] | 1.1 h | 124.4 s | 0.161 nM | 1.4 mL/min/kg | 250.8 s | 82 nM | 350 nM |  | 94% | Toxic |  | 1.5 nM | > 100000 nM | 1.1 h | 42% | Active
